According to ChEMBL document CHEMBL1795214, “Discovery of novel xanthone derivatives as xanthine oxidase inhibitors” (Bioorg Med Chem Lett, 2011):
pIC50: −log10 of the molar value.

Experiments:
[1] = biological target: T1, Xanthine dehydrogenase/oxidase (Bos taurus, UniProt P80457); assay: Inhibition of bovine Xanthine oxidase assessed as reduction in uric acid level at 10 ug/ml by spectrophotometry; details: cattle
Procedure, shortened: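 Single-concentration screen at 10 μg/mL. XO activity was followed spectrophotometrically as uric acid formation at 293 nm and reported as percent inhibition. Below 60% inhibition at this concentration was recorded as not active.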

[2] = biological target: T1, Xanthine dehydrogenase/oxidase; assay: Inhibition of bovine Xanthine oxidase assessed as reduction in uric acid level by spectrophotometry

T1 sequence (P80457 whole entry): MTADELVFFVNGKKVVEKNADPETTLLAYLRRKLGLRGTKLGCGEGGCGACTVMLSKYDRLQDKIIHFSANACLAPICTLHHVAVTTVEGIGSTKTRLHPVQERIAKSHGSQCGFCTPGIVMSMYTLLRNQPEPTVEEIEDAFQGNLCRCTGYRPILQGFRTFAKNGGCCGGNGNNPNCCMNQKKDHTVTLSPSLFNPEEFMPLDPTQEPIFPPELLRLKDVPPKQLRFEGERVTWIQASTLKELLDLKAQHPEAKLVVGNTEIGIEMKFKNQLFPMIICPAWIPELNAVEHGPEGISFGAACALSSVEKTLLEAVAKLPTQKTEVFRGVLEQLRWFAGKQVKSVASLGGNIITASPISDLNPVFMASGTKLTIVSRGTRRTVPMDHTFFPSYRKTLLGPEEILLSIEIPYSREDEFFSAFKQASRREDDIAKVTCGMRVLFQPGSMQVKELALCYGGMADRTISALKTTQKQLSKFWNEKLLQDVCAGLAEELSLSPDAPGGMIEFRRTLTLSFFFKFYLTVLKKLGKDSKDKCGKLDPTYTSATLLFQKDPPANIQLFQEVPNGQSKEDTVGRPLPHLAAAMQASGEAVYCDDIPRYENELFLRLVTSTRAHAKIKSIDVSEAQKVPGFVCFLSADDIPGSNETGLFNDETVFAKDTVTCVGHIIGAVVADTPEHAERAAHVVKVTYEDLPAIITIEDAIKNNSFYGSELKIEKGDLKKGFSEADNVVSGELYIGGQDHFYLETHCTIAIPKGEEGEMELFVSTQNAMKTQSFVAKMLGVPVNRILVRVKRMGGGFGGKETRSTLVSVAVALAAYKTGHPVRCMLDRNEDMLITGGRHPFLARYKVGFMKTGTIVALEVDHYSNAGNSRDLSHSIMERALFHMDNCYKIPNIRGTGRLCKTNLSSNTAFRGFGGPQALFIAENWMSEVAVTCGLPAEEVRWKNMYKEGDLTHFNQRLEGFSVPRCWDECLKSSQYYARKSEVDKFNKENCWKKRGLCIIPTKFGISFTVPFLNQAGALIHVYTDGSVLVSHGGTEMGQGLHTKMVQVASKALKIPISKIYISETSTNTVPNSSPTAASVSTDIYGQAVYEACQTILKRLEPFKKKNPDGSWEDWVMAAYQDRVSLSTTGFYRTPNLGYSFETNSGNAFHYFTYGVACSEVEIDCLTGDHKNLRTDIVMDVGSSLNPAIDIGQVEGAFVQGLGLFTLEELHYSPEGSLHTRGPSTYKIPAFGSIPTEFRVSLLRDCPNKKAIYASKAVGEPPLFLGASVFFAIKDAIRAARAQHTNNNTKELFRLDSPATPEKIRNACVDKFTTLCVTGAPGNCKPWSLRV

SMILES | inhibition at 10 µg/mL [1] [%] | pIC50 [2]
O=c1c2cc(O)c(O)cc2oc2cc(O)cc(OCc3ccc(F)cc3)c12 | < 60 | 
O=c1c2cc(O)c(O)cc2oc2cc(O)cc(OCc3c(Cl)cccc3Cl)c12 | < 60 | 
O=c1c2cc(O)c(O)cc2oc2cc(O)cc(OCc3cccc(Cl)c3)c12 | < 60 | 
O=c1c2cc(O)c(O)cc2oc2cc(O)cc(OCc3ccc(Cl)cc3)c12 |  | 5.33
O=c1c2cc(O)c(O)cc2oc2cc(O)cc(OCc3cccc(F)c3)c12 | < 60 | 
Cc1cccc(COc2cc(O)cc3oc4cc(O)c(O)cc4c(=O)c23)c1 |  | 4.87
O=c1c2cc(O)c(O)cc2oc2cc(O)cc(OCc3ccc([N+](=O)[O-])cc3)c12 | < 60 | 
O=c1c2cc(O)c(O)cc2oc2cc(O)cc(OCc3cccc(Br)c3)c12 | < 60 | 
O=c1c2cc(O)c(O)cc2oc2cc(O)cc(OCc3ccc(Br)cc3)c12 |  | 4.70
N#Cc1cccc(COc2cc(O)cc3oc4cc(O)c(O)cc4c(=O)c23)c1 | < 60 | 
Cc1ccc(COc2cc(O)cc3oc4cc(O)c(O)cc4c(=O)c23)cc1 |  | 5.24
O=c1c2cc(O)c(O)cc2oc2cc(O)cc(OCc3ccc(Cl)cc3Cl)c12 | < 60 | 
N#Cc1ccc(COc2cc(O)cc3oc4cc(O)c(O)cc4c(=O)c23)cc1 |  | 5.33

Further lines, results first:

inhibition at 10 µg/mL [1] [%] | pIC50 [2] | SMILES
 | 5.15 | Cc1ccccc1COc1cc(O)cc2oc3cc(O)c(O)cc3c(=O)c12
< 60 |  | O=c1c2cc(O)c(O)cc2oc2cc(O)cc(OCc3ccccc3[N+](=O)[O-])c12
 | 5.19 | O=c1c2cc(O)c(O)cc2oc2cc(O)cc(OCc3ccccc3Cl)c12
< 60 |  | N#Cc1ccccc1COc1cc(O)cc2oc3cc(O)c(O)cc3c(=O)c12
< 60 |  | O=c1c2cc(O)c(O)cc2oc2cc(O)cc(OCc3ccccc3Br)c12
< 60 |  | O=c1c2cc(O)c(O)cc2oc2cc(O)cc(OCc3cccc([N+](=O)[O-])c3)c12
< 60 |  | O=c1c2cc(O)c(O)cc2oc2cc(O)cc(OCc3ccccc3F)c12
